In brackets after ≈: the same amount, converted by molar mass.
Legend:
Assay type in all cases: functional
[1] = tested on: Staphylococcus aureus; test: Antibacterial activity against methicillin-resistant Staphylococcus aureus N315 by microbroth dilution method
How it was run: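 Minimum inhibitory concentration against MRSA N315 determined by micro broth dilution in microdilution plates.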

[2] = tested on: Enterococcus faecalis; test: Antibacterial activity against Enterococcus faecalis by microbroth dilution method
[3] = tested on: Staphylococcus aureus; test: Antibacterial activity against Staphylococcus aureus by microbroth dilution method
[4] = tested on: Staphylococcus aureus; test: Antibacterial activity against Staphylococcus aureus ATCC 25923 by microbroth dilution method
[5] = tested on: Staphylococcus aureus; test: Antibacterial activity against Staphylococcus aureus ATCC 29213 by microbroth dilution method
[6] = tested on: Klebsiella pneumoniae; test: Antibacterial activity against Klebsiella pneumonia by microbroth dilution method
[7] = tested on: Escherichia coli; test: Antibacterial activity against Escherichia coli by microbroth dilution method
[8] = tested on: Pseudomonas aeruginosa; test: Antibacterial activity against Pseudomonas aeruginosa by microbroth dilution method
[9] = tested on: Acinetobacter baumannii; test: Antibacterial activity against Acinetobacter baumannii by microbroth dilution method
[10] = tested on: Pseudomonas aeruginosa; test: Antibacterial activity against Pseudomonas aeruginosa ATCC 27853 by microbroth dilution method
[11] = tested on: Escherichia coli; test: Antibacterial activity against Escherichia coli ATCC 25922 by microbroth dilution method

Compound: Cc1ccc2c(/C=C(\Oc3ccc4c(CN(CCO)CCO)cc(=O)oc4c3)C(=O)c3nccs3)c[nH]c2c1
- MIC [1]: 117 µM (≈ 63.8 µg/mL)
- MIC [2]: 15 µM (≈ 8.18 µg/mL)
- MIC [3]: 29 µM (≈ 15.8 µg/mL)
- MIC [4]: 7 µM (≈ 3.82 µg/mL)
- MIC [5]: 117 µM (≈ 63.8 µg/mL)
- MIC [6]: 235 µM (≈ 128 µg/mL)
- MIC [7]: 235 µM (≈ 128 µg/mL)
- MIC [8]: 117 µM (≈ 63.8 µg/mL)
- MIC [9]: 117 µM (≈ 63.8 µg/mL)
- MIC [10]: 59 µM (≈ 32.2 µg/mL)
- MIC [11]: 235 µM (≈ 128 µg/mL)

Compound: O=C(COc1ccc2c(CN(CCO)CCO)cc(=O)oc2c1)c1nccs1
- MIC [1]: 20 µM (≈ 8.09 µg/mL)
- MIC [2]: 316 µM (≈ 128 µg/mL)
- MIC [3]: 316 µM (≈ 128 µg/mL)
- MIC [4]: 633 µM (≈ 256 µg/mL)
- MIC [5]: 1270 µM (≈ 512 µg/mL)
- MIC [6]: 316 µM (≈ 128 µg/mL)
- MIC [7]: 316 µM (≈ 128 µg/mL)
- MIC [8]: 633 µM (≈ 256 µg/mL)
- MIC [9]: 633 µM (≈ 256 µg/mL)
- MIC [10]: 1270 µM (≈ 512 µg/mL)
- MIC [11]: 633 µM (≈ 256 µg/mL)

Compound: O=C(/C(=C/c1ccc(Br)cc1)Oc1ccc2c(CN(CCO)CCO)cc(=O)oc2c1)c1nccs1
- MIC [1]: 136 µM (≈ 77.7 µg/mL)
- MIC [2]: 136 µM (≈ 77.7 µg/mL)
- MIC [3]: 68 µM (≈ 38.9 µg/mL)
- MIC [4]: 272 µM (≈ 155 µg/mL)
- MIC [5]: 272 µM (≈ 155 µg/mL)
- MIC [6]: 1090 µM (≈ 621 µg/mL)
- MIC [7]: 1090 µM (≈ 621 µg/mL)
- MIC [8]: 272 µM (≈ 155 µg/mL)
- MIC [9]: 543 µM (≈ 310 µg/mL)
- MIC [10]: 1090 µM (≈ 621 µg/mL)
- MIC [11]: 543 µM (≈ 310 µg/mL)

Compound: O=C(/C(=C/c1ccc(Cl)cc1Cl)Oc1ccc2c(CN(CCO)CCO)cc(=O)oc2c1)c1nccs1
- MIC [1]: 7 µM (≈ 3.93 µg/mL)
- MIC [2]: 228 µM (≈ 128 µg/mL)
- MIC [3]: 228 µM (≈ 128 µg/mL)
- MIC [4]: 456 µM (≈ 256 µg/mL)
- MIC [5]: 456 µM (≈ 256 µg/mL)
- MIC [6]: 228 µM (≈ 128 µg/mL)
- MIC [7]: 228 µM (≈ 128 µg/mL)
- MIC [8]: 114 µM (≈ 64 µg/mL)
- MIC [9]: 114 µM (≈ 64 µg/mL)
- MIC [10]: 228 µM (≈ 128 µg/mL)
- MIC [11]: 456 µM (≈ 256 µg/mL)

Compound: O=C(/C(=C/c1ccc(Cl)cc1)Oc1ccc2c(CN(CCO)CCO)cc(=O)oc2c1)c1nccs1
- MIC [1]: 121 µM (≈ 63.8 µg/mL)
- MIC [2]: 243 µM (≈ 128 µg/mL)
- MIC [3]: 243 µM (≈ 128 µg/mL)
- MIC [4]: 243 µM (≈ 128 µg/mL)
- MIC [5]: 243 µM (≈ 128 µg/mL)
- MIC [6]: 486 µM (≈ 256 µg/mL)
- MIC [7]: 486 µM (≈ 256 µg/mL)
- MIC [8]: 61 µM (≈ 32.1 µg/mL)
- MIC [9]: 243 µM (≈ 128 µg/mL)
- MIC [10]: 243 µM (≈ 128 µg/mL)
- MIC [11]: 486 µM (≈ 256 µg/mL)

Compound: O=C(/C(=C/c1c[nH]c2cc(Cl)ccc12)Oc1ccc2c(CN(CCO)CCO)cc(=O)oc2c1)c1nccs1
- MIC [1]: 57 µM (≈ 32.3 µg/mL)
- MIC [2]: 57 µM (≈ 32.3 µg/mL)
- MIC [3]: 113 µM (≈ 64 µg/mL)
- MIC [4]: 57 µM (≈ 32.3 µg/mL)
- MIC [5]: 57 µM (≈ 32.3 µg/mL)
- MIC [6]: 57 µM (≈ 32.3 µg/mL)
- MIC [7]: 226 µM (≈ 128 µg/mL)
- MIC [8]: 226 µM (≈ 128 µg/mL)
- MIC [9]: 113 µM (≈ 64 µg/mL)
- MIC [10]: 113 µM (≈ 64 µg/mL)
- MIC [11]: 226 µM (≈ 128 µg/mL)

Compound: Cc1ccc(/C=C(\Oc2ccc3c(CN(CCO)CCO)cc(=O)oc3c2)C(=O)c2nccs2)cc1
- MIC [1]: 63 µM (≈ 31.9 µg/mL)
- MIC [2]: 63 µM (≈ 31.9 µg/mL)
- MIC [3]: 126 µM (≈ 63.8 µg/mL)
- MIC [4]: 63 µM (≈ 31.9 µg/mL)
- MIC [5]: 126 µM (≈ 63.8 µg/mL)
- MIC [6]: 63 µM (≈ 31.9 µg/mL)
- MIC [7]: 16 µM (≈ 8.11 µg/mL)
- MIC [8]: 253 µM (≈ 128 µg/mL)
- MIC [9]: 253 µM (≈ 128 µg/mL)
- MIC [10]: 505 µM (≈ 256 µg/mL)
- MIC [11]: 126 µM (≈ 63.8 µg/mL)

Compound: O=C(/C(=C/c1ccccc1)Oc1ccc2c(CN(CCO)CCO)cc(=O)oc2c1)c1nccs1
- MIC [1]: 130 µM (≈ 64 µg/mL)
- MIC [2]: 130 µM (≈ 64 µg/mL)
- MIC [3]: 260 µM (≈ 128 µg/mL)
- MIC [4]: 1040 µM (≈ 512 µg/mL)
- MIC [5]: 1040 µM (≈ 512 µg/mL)
- MIC [6]: 1040 µM (≈ 512 µg/mL)
- MIC [7]: 1040 µM (≈ 512 µg/mL)
- MIC [8]: 520 µM (≈ 256 µg/mL)
- MIC [9]: 1040 µM (≈ 512 µg/mL)
- MIC [10]: 520 µM (≈ 256 µg/mL)
- MIC [11]: 260 µM (≈ 128 µg/mL)

— ChEMBL document CHEMBL4823277, “Novel chalcone-conjugated, multi-flexible end-group coumarin thiazole hybrids as potential antibacterial repressors against methicillin-resistant Staphylococcus aureus” (Eur J Med Chem, 2021)
